Data set [1] is described as follows: Antiplatelet activity in rabbit platelets assessed as inhibition of ADP-induced platelet aggregation at 200 uM by aggregometer. Format: functional, Oryctolagus cuniculus. Also on record: scale not given: the % may be the effect or the level left. A digest of the protocol: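 Rabbit blood anticoagulated with 3.8% trisodium citrate (0.3 ml per 2.7 ml blood). ADP and compound (200 µM) added in sequence, with blank and ADP-control cuvettes. Platelet-rich plasma from 270 g/5 min spin, platelet-poor plasma from 1000 g/10 min spin. Aggregation read on aggregometer and reported as mean aggregation rate A% (n = 6).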

The next data set concerns ECV-304. The data set is described as follows: Protection against hydrogen peroxide-induced cell damage in human ECV304 cells treated 30 mins before hydrogen peroxide challenge measured after 6 hrs. Format: functional, cell-based. A digest of the protocol: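 ECV-304 cells grown 24 h, then given fresh medium with compound at 12.5, 25, 50, 100 or 200 µM. After 0.5 h, 150 µM H2O2 added, then 6 h further incubation. Read-out is absorbance at 570 nm, mean ± SEM, n = 6. Proliferation rate = (OD compd − OD H2O2)/(OD control − OD H2O2) × 100%. EC50 derived by a pEC50 summation formula over proliferation rates.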

Data set [2] is described as follows: Half life in human. The class given is ADME, organism-based. The note with it: in vivo.

Molecules are shown by their SMILES.

As usually defined, the EC50 is the concentration that produces a half-maximal response. The half-life is how long it takes for the measured level to halve.

As to `COc1ccccc1C(=O)N1CCN(Cc2nc(C)c(C)nc2C)CC1`, in data set [1], the Activity was determined as 24.27%. This compound also gave a 50% effective concentration (EC50) in the data set on ECV-304 of 249 µM.

Take `COc1cccc(/C=C/C(=O)N2CCN(Cc3nc(C)c(C)nc3C)CC2)c1OC`: the Activity in data set [1] stood at 8.78%. The same compound returned an EC50 with ECV-304 of 340 µM.

For the compound `COc1ccc(OC)c(/C=C/C(=O)N2CCN(Cc3nc(C)c(C)nc3C)CC2)c1`, the Activity in data set [1] came out at 9.78%. The same compound came in with an EC50 in the data set with ECV-304 of 376 µM.

`Cc1nc(C)c(C)nc1C` [LIGUSTRAZINE]: the Activity in data set [1] amounted to 7.86%. The compound further showed a half-life in data set [2] of 2.89 h. Moreover, the EC50 with ECV-304 was 154 µM.

On to `Cc1nc(C)c(CN2CCN(C(=O)c3ccccc3O)CC2)nc1C`, for which the Activity in data set [1] was determined as 16.71%. Further, the concentration giving a half-maximal response (EC50) in the data set with ECV-304 was 6.13 µM.

In the case of `Cc1nc(C)c(CN2CCN(C(=O)c3ccccc3Cl)CC2)nc1C`, the Activity in data set [1] is on record as 27.24%. In the data set with ECV-304, this compound had a concentration for a half-maximal effect (EC50) of 161 µM.

With `COc1cc(C(=O)N2CCN(Cc3nc(C)c(C)nc3C)CC2)cc(OC)c1OC`, the Activity in data set [1] is reported as 14.26%. In the data set with ECV-304, this compound yielded an EC50 of 88.7 µM.

`Cc1nc(C)c(CN2CCN(S(=O)(=O)c3ccccc3)CC2)nc1C`: in data set [1], the Activity came out at 24.49%. This compound also displayed an EC50 in the data set on ECV-304 of 480 µM.

For the compound `Cc1nc(C)c(CN2CCN(C(=O)Cc3ccccc3)CC2)nc1C`, the Activity in data set [1] was found to be 25.59%. In addition, the concentration giving a half-maximal response (EC50) in the data set with ECV-304 amounted to 189 µM.

For `Cc1nc(C)c(CN2CCN(C(=O)/C=C/c3cccc([N+](=O)[O-])c3)CC2)nc1C`, the Activity in data set [1] came to 13.07%. The compound further gave a 50% effective concentration (EC50) with ECV-304 of 422 µM.

In the case of `Cc1nc(C)c(CN2CCN(C(=O)c3ccc(Cl)cc3Cl)CC2)nc1C`, the Activity in data set [1] is 16.08%. In the data set on ECV-304, the midpoint of the response, the EC50, lay at 249 µM.

Consider `Cc1nc(C)c(CN2CCN(C(=O)c3ccc([N+](=O)[O-])cc3)CC2)nc1C`, for which, in data set [1], the Activity is 28.64%. The same compound yielded an EC50 in the data set on ECV-304 of 462 µM.

`Cc1ccc(S(=O)(=O)N2CCN(Cc3nc(C)c(C)nc3C)CC2)cc1`: in data set [1], the Activity came to 25.13%.

Turning to `Cc1nc(C)c(CN2CCN(C(=O)c3ccc(Cl)cc3)CC2)nc1C`, the Activity in data set [1] amounted to 25.62%. This compound also registered a half-maximal effective concentration (EC50) in the data set on ECV-304 of 208 µM.

`Cc1nc(C)c(CN2CCN(C(=O)c3cccc(Cl)c3)CC2)nc1C`: the Activity in data set [1] came out at 24.74%. Besides, in the data set with ECV-304, the concentration giving a half-maximal response (EC50) amounted to 121 µM.

On to `Cc1nc(C)c(CN2CCN(C(=O)Cc3ccc([N+](=O)[O-])cc3)CC2)nc1C`, for which the Activity in data set [1] was determined as 18.24%. The compound also came in with an EC50 in the data set on ECV-304 of 377 µM.

On to `COc1ccc(C(=O)N2CCN(Cc3nc(C)c(C)nc3C)CC2)cc1OC`, for which, in data set [1], the Activity was found to be 29.06%. In the data set with ECV-304, this compound showed an EC50 of 170 µM.

`Cc1nc(C)c(CN2CCN(C(=O)CCl)CC2)nc1C`: the Activity in data set [1] came to 24.89%. The same compound showed an EC50 with ECV-304 of 148 µM.

For `Cc1nc(C)c(CN2CCN(C(=O)c3cc([N+](=O)[O-])cc([N+](=O)[O-])c3)CC2)nc1C`, the Activity in data set [1] was 15.67%. In the data set with ECV-304, this compound displayed an EC50 of 179 µM.

Take `Cc1nc(C)c(CN2CCN(C(=O)c3ccc(I)cc3)CC2)nc1C`: the Activity in data set [1] is reported as 25.17%. Further, the EC50 with ECV-304 is 125 µM.

Turning to `COc1ccc(/C=C/C(=O)N2CCN(Cc3nc(C)c(C)nc3C)CC2)cc1OC`, the Activity in data set [1] is reported as 6.13%. Besides, a half-maximal effect in the data set with ECV-304 (EC50) was put at 282 µM.

`Cc1nc(C)c(CN2CCN(C(=O)c3ccccc3I)CC2)nc1C`: the Activity in data set [1] is recorded as 25.45%. In the data set with ECV-304, this compound came in with an EC50 of 67.8 µM.

In the case of `Cc1nc(C)c(CN2CCN(C(=O)c3ccco3)CC2)nc1C`, in data set [1], the Activity was found to be 21.76%. The compound also showed an EC50 with ECV-304 of 37.6 µM.

Regarding `Cc1nc(C)c(CN2CCN(S(C)(=O)=O)CC2)nc1C`, the Activity in data set [1] was determined as 33.51%. Besides, in the data set with ECV-304, the midpoint of the response, the EC50, lay at 162 µM.

In the case of `Cc1nc(C)c(CN2CCN(C(=O)CCc3ccccc3)CC2)nc1C`, the Activity in data set [1] turned out to be 13.29%. This compound showed a 50% effective concentration (EC50) in the data set with ECV-304 of 150 µM.

For `CCOC(=O)N1CCN(Cc2nc(C)c(C)nc2C)CC1`, the Activity in data set [1] is listed as 15.25%. In addition, the concentration giving a half-maximal response (EC50) in the data set with ECV-304 is 76.6 µM.

For the compound `Cc1nc(C)c(CN2CCN(C(=O)c3ccncc3)CC2)nc1C`, in data set [1], the Activity amounted to 6.07%. In the data set on ECV-304, this compound gave an EC50 of 29.7 µM.

For the compound `Cc1nc(C)c(CN2CCN(C(=O)C(=O)c3ccccc3)CC2)nc1C`, in data set [1], the Activity is 26.11%. The compound also returned an EC50 in the data set with ECV-304 of 304 µM.

`COc1ccc(C(=O)N2CCN(Cc3nc(C)c(C)nc3C)CC2)cc1`: the Activity in data set [1] is 26.06%. The same compound registered a concentration for a half-maximal effect (EC50) in the data set on ECV-304 of 210 µM.

On to `COc1cc(/C=C/C(=O)N2CCN(Cc3nc(C)c(C)nc3C)CC2)ccc1OC(C)=O`, for which, in data set [1], the Activity is listed as 5.84%.

On to `Cc1nc(C)c(CN2CCN(C(=O)C(C)(C)Oc3ccc(Cl)cc3)CC2)nc1C`, for which the Activity in data set [1] was found to be 13.68%.

For `Cc1nc(C)c(CN2CCN(C(=O)c3ccccc3)CC2)nc1C`, in data set [1], the Activity came out at 28.46%. In the data set with ECV-304, the half-maximal effective concentration (EC50) is 241 µM.

For the compound `CC(=O)Oc1ccccc1C(=O)N1CCN(Cc2nc(C)c(C)nc2C)CC1`, the Activity in data set [1] amounted to 3.02%. Besides, the concentration giving a half-maximal response (EC50) in the data set on ECV-304 turned out to be 159 µM.

Consider `Cc1nc(C)c(CN2CCN(C(=O)c3cccnc3)CC2)nc1C`, for which the Activity in data set [1] is 5.08%. This compound also displayed an EC50 in the data set with ECV-304 of 220 µM.

Values taken from ChEMBL document CHEMBL1153450, “Ligustrazine derivatives. Part 3: Design, synthesis and evaluation of novel acylpiperazinyl derivatives as potential cerebrocardiac vascular agents” (Bioorg Med Chem, 2009).
